Results gathered from unrelated publications.
Protocols differ between the studies behind these lines. pEC50, pIC50: −log10 of the molar value.
Effect on: cell growth or viability

For `c1ccc(-c2ccc(CNCC3(N4CCCC4)COC3)s2)cc1`, the viability was 74.6% (A 172; 30 µM, 48 h).
For `C[C@@H](Oc1cc(-c2cnn(C3CCNCC3)c2)cnc1N)c1c(Cl)ccc(F)c1Cl`, the inhibition was 64.4% (NCI-H2228; MTT; 0.2 µg/mL, 72 h).
With `Cn1nnc2c(C(N)=O)ncn2c1=O` the pEC50 was 3.73 (SNU-16).
For `NC(=S)NN=C(CS(=O)(=O)c1ccccc1)c1ccc(F)cc1`, the viability was 45.4% (SK-MEL-23; MTT; 25 µM, 48 h).
`CN(C)CCCOc1cc(NC(=O)c2cccc(C(=O)Nc3cc(OCCCN(C)C)c4ccccc4n3)n2)nc2ccccc12` gave a pIC50 of 5.59 (HT-1080; ATP luminescence; 72 h).
The pIC50 of `CC(C)C[C@H](NC(=O)[C@H](Cc1ccccc1)NC(=O)c1cnccn1)B(O)O` is reported as 8.06 (A 172; ATP luminescence).
The GI50 of `COc1cccc(Oc2ccccc2NC(=O)CNC(=O)c2cccc3ccccc23)c1` is reported as 166 nM (RXF 393; SRB; 48 h).
For `Cc1ccc(C(CS(=O)(=O)c2ccccc2)=NNc2nc(C)c(N=Nc3cccc(C)c3)s2)cc1`, the viability was 59.5% (SK-MEL-23; MTT; 1.6 µM, 48 h).
For `c1ccc(-c2ccc(CNCC3(N4CCCC4)COC3)o2)cc1`, the viability was 78.5% (A 172; 30 µM, 48 h).
`Cc1ccc(C(CS(=O)(=O)c2ccccc2)=NN=C2N=C(c3ccc(Br)cc3)CS2)cc1` has a viability of 72.1% (SK-MEL-23; MTT; 1.6 µM, 48 h).
For `COc1ccc(-c2ccc(-c3ccc(C(=N)N)nc3)s2)cc1`, the GI50 was 1770 nM (RXF 393).
`Clc1ccccc1-c1ccc(CNCC2(N3CCCC3)COC2)o1` has a viability of 70.6% (A 172; 30 µM, 48 h).
With `CC(C)(C)c1nc(-c2cccc(NS(=O)(=O)c3c(F)cccc3F)c2F)c(-c2ccnc(N)n2)s1` the viability was 34.4% (SK-MEL-23; MTT; 100 µM, 48 h).
`Cc1cc(Nc2ncc(Cl)c(Nc3ccccc3S(=O)(=O)C(C)C)n2)c(OC(C)C)cc1C1CCNCC1` gave an inhibition of 80% (NCI-H2228; MTT; 1 µg/mL, 72 h).
The viability of `FC1CCN(C2(CNCc3ccc(-c4ccccc4Cl)o3)COC2)C1` (stereo not drawn) is reported as 60.4% (A 172; 30 µM, 48 h).
With `COc1ccc(-c2ccc(-c3ccc(C(=N)N)nc3)s2)cc1Cl` the GI50 was 1760 nM (RXF 393).
The viability of `Cc1ccc(C(CS(=O)(=O)c2ccccc2)=NNC2=NC(=O)C(=NNc3ccccc3)S2)cc1` is reported as 42.9% (SK-MEL-23; MTT; 1.6 µM, 48 h).
`Fc1ccc2c(CNCC3(N4CCC(F)C4)COC3)c[nH]c2c1` (stereo not drawn) gave a viability of 80.6% (A 172; 30 µM, 48 h).
